# Compound activity: PubChem, several laboratories
# VIM-2 inh = inhibitors of Pseudomonas aeruginosa VIM-2 metallo-beta-lactamase | inhibition, % at 5.6 µM | purified VIM-2, nitrocefin hydrolysis, epi-absorbance fluorescence | actives 0.89% (n = 290,000) | AID 1527;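 active means inhibition above the mean of all tested compounds plus 3 SD, cutoff set per screening run, cut at about 7.5% in these data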;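 further: red hydrolysis product quenches plate fluorescence so inhibitors raise well fluorescence; 0% = enzyme with DMSO and 100% = DMSO without enzyme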
# IMP-1 inh-1 = blocks Pseudomonas aeruginosa IMP-1 metallo-beta-lactamase; purified IMP-1, nitrocefin hydrolysis, epi-absorbance fluorescence; inhibition, % at 5.6 µM; actives 0.45% (n = 290,000);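 active means inhibition above the mean plus 3 SD of all compounds in the same screening run, cut at about 4.5% in these data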;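 further: 0% = IMP-1 with DMSO and 100% = DMSO wells lacking enzyme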
#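 System: Purified IMP-1 | Read-out basis: Percent enzyme inhibition | Controls: IMP-1 with DMSO as 0%, enzyme-free DMSO as 100% | Replicates: One well per compound | Doses: 5.6 µM nominal single concentration | Detection: Epi-absorbance fluorescence, 480 nm excitation, 530 nm emission | Incubation: 25 °C, 15 min preincubation, 25 min reaction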
# ARFGAP1 inhibitor = inhibitors of rat ARFGAP1 | Q62848 | Arfgap1-stimulated ARF1 GTP hydrolysis, GDP FP detection | inhibition, % at 16.5 µM | actives 0.26% (n = 360,000) | AID 651572;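 active means inhibition above a per-plate limit, mean inhibition of low control wells plus 3 SD, cut at about 25% in these data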;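 further: 0% = DMSO wells with enzyme and 100% = wells lacking Arfgap1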
# Target sequence (Q62848 1-136 limits assumed): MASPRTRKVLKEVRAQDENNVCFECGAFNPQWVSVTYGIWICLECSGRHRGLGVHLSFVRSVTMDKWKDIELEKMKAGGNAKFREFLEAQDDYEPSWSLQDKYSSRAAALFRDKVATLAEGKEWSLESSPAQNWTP
#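 Assay system: Rat Arfgap1 GAP domain (His6, aa 1-136), purified enzyme | Buffer or medium: HEPES 25 mM pH 7.5, NaCl 150 mM, MgCl2, DTT | Schedule: GTP hydrolysis reaction 2 h at 25 °C | Signal: FP of antibody-bound GDP Alexa 633 tracer, ex 620/em 688 nm | Measure: Percent inhibition of Arfgap1-stimulated GTP hydrolysis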
# PHOSPHO1 inh = blocks human PHOSPHO1 phosphatase activity; recombinant PHOSPHO1, absorbance phosphatase assay; actives 1.1% (n = 290,000); AID 1565; Q8TCT1; inhibition, % at 13.3 µM; in the data active means inhibition above about 60%
# Target sequence (Q8TCT1 whole entry, looked up): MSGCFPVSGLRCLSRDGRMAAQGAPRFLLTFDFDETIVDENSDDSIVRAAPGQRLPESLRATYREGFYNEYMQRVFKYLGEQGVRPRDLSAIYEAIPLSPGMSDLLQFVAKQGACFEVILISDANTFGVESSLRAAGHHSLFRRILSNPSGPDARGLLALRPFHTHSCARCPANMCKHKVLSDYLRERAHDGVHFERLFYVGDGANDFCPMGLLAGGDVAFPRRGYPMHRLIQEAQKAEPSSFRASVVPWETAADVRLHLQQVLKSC
# Calb FLC = affects C. albicans growth with fluconazole. C. albicans CaCi-2 + fluconazole, Alamar Blue growth, 48 h. growth inhibition, % (test concentration not listed). actives 0.57% (n = 300,000);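 active means growth inhibition above about 58% in most replicates, limit read from the data, passing the limit was not always enough; inconclusive means exactly half the replicates above a set limit; inactive means most replicates below a set limit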;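 further: all wells also contain fluconazole at 8 µg/ml as a sub-toxic cotreatment; 0% = median of DMSO wells and 100% = median of geldanamycin control wells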
# ASAP1 inh = blocks human ASAP1-stimulated Arf1 GTP hydrolysis; actives 0.19% (n = 360,000); Q9ULH1; GDP FP detection; inhibition, % at 16.5 µM; in the data active means inhibition above about 25%;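 further: 0% = vehicle with enzyme and substrate and 100% = no enzyme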
# IMP-1 inh-2 = blocks IMP-1 metallo-beta-lactamase in VIM-2 selectivity screen | inhibition, % at 5.6 µM | shares compounds with VIM-2 inh | purified IMP-1, nitrocefin hydrolysis, epi-absorbance fluorescence | 1,300 tested, under 10 active | AID 1856; call rule not given here;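 further: 0% = enzyme with vehicle and 100% = vehicle without enzyme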
# VIM-2 FRET ctr = counter-screen for VIM-2 inhibitors: epi-absorbance artifacts via FRET | actives 23% (n = 1,300) | inhibition, % at 5.6 µM | shares compounds with VIM-2 inh | AID 1857 | purified VIM-2, CCF2 FRET substrate hydrolysis;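 active means inhibition above the mean of all tested compounds plus 3 SD, cut at about 19% in these data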;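 further: 0% = VIM-2 plus DMSO and 100% = no enzyme wells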
# TEM-1 inh = blocks E. coli TEM-1 beta-lactamase in VIM-2 selectivity screen | shares compounds with VIM-2 inh | Purified TEM-1, nitrocefin hydrolysis, epi-absorbance fluorescence | inhibition, % at 5.6 µM | actives 3% (n = 1,300) | AID 1866;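 active means inhibition above that campaign's mean inhibition plus 3 SD, cut at about 0.46% in these data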;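 further: 0% = TEM-1 with DMSO and 100% = TEM-1 with 100 µM potassium clavulanate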
# VIM-2 confirm 2 = confirmation of P. aeruginosa VIM-2 metallo-beta-lactamase inhibitors. shares compounds with VIM-2 inh. purified VIM-2, nitrocefin hydrolysis, epi-absorbance. inhibition, % at 5.6 µM. actives 96% (n = 1,300). AID 2187;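 active means inhibition of the VIM-2 beta-lactamase enzyme above about 11% from the earlier first-round screen, limit read from the data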;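 further: 0% = VIM-2 with DMSO and 100% = buffer wells without enzyme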
# * hit, by the source's call; ? = inconclusive; . = no result shown. An excerpt weighted towards active compounds, which were near 2.6% of everything screened.
SMILES,VIM-2 inh,IMP-1 inh-1,ARFGAP1 inhibitor,PHOSPHO1 inh,Calb FLC,ASAP1 inh,IMP-1 inh-2,VIM-2 FRET ctr,TEM-1 inh,VIM-2 confirm 2
CCOC(=O)c1cnc2c(Cl)c(Cl)ccc2c1N1CCN(C)CC1,15.3*,1.5,-3.1,15.4,-0.7,-3.7,-2.7,0.6,-9.1,24.0*
CSC[C@H](NC(=O)COc1cc2c(c3oc(=O)c(C)c(C)c13)CCC(C)(C)O2)C(=O)O,28.4*,-1.4,6.4,5.3,-0.1,6.2,-3.1,48.3*,-8.2,33.5*
C=CCNC(=S)N/N=C(\C)c1ccc(-n2ccnc2)cc1,66.4*,-1.0,-7.1,-78.1,-2.3,-3.2,-2.8,-7.0,-7.7,80.4*
COc1ccc(NC(=O)C2Cc3c(-c4ccc5c(c4)OCO5)ccnc3O2)cc1 (configuration not stated),.,.,3.4,.,.,6.4,.,.,.,.
CC(=C/C(=O)O)/C=C/c1ccc([N+](=O)[O-])cc1,14.2*,-3.0,0.2,8.6,.,17.5,-3.0,-0.3,-4.5,6.7
COCC(=O)NC(c1ccccc1)c1ccccc1,-0.8,-2.3,-6.6,-10.2,2.9,10.4,.,.,.,.
CCN1CCN(C(=O)CSc2cc(=O)n(C)c3ccccc23)CC1,36.9*,-2.7,-3.3,-0.7,-19.4,2.4,-2.1,-1.8,-4.5,56.4*
O=C(NCc1ccccc1)C1Cc2c(-c3ccc(Cl)cc3)ccnc2O1 (configuration not stated),.,.,10.0,.,.,-2.6,.,.,.,.
CCOC(=O)CSc1nc(-c2ccccn2)ncc1OC,17.4*,-5.4,-0.9,20.2,-5.2,2.0,-3.6,-25.1,-3.7,24.7*
O=C(CCCN1C(=O)c2cccc3cccc(c23)C1=O)NC1CCS(=O)(=O)C1 (configuration not stated),14.8*,-2.8,1.1,-10.2,-1.2,-13.8,-1.6,-1.8,-0.1,21.8*
CC(Sc1nc2ncc(Cl)cc2[nH]1)C(=O)Nc1ccccc1[N+](=O)[O-] (configuration not stated),.,.,10.6,.,.,8.8,.,.,.,.
c1ccc(N2CCN(c3nc(-c4ccccn4)nc4ccccc34)CC2)cc1,42.0*,-4.8,1.2,3.9,17.5,3.8,-4.4,-46.6,-5.1,63.6*
Oc1ccc(Br)cc1/C=N/n1c(-c2ccccc2)n[nH]c1=S,2.9,3.3,-2.4,.,-7.9,4.8,.,.,.,.
NS(=O)(=O)c1cccc(NC(=O)CSc2ncnc3ccccc23)c1,-1.2,-1.9,9.4,17.1,-0.7,6.7,.,.,.,.
O=C1NC(c2cccc(C(F)(F)F)c2)c2c(-c3ccccc3)n[nH]c21 (configuration not stated),.,.,-8.3,.,.,-6.9,.,.,.,.
O=C(Cc1c[nH]c2ccccc12)Nc1ccc(Nc2cccnc2)c(-c2ccc(-c3ccccc3)cc2F)c1,.,.,13.5,.,.,15.5,.,.,.,.
CCCS(=O)(=O)NC(=O)C1(C)CCCN(C(=O)C2(c3ccc(Cl)cc3)CCCC2)C1 (configuration not stated),.,.,-8.8,.,.,14.4,.,.,.,.
COc1cc(Nc2c3c(nc4ccccc24)CCCC3)cc(OC)c1OC,1.1,-2.0,9.8,-9.7,2.5,-13.0,.,.,.,.
COc1cc(OC)c2c(=O)c(OC)c(-c3ccc(OC)c(OC)c3)oc2c1,16.1*,-2.0,.,51.7,14.1,.,-1.6,-6.0,-2.6,35.2*
COc1ccc(CN2C[C@@H](CO)O[C@@H](n3cnc4c(NCCO)ncnc43)C2)cc1,.,.,-10.9,.,.,-0.3,.,.,.,.
CCCCNC(=O)Cn1cnc([N+](=O)[O-])n1,-4.6,-1.7,3.1,49.9,1.4,6.4,.,.,.,.
O=[N+]([O-])c1ccccc1Nc1nc(-c2cccnc2)cs1,15.6*,-3.6,1.4,25.3,3.1,6.2,-3.5,-3.2,-9.7,27.2*
